# Screens as filed in PubChem BioAssay.
# Hits are enriched below; roughly 3.8% of the tested compounds scored in any of these assays.
# Kir21 block = inhibitors of mouse Kir2.1 inward-rectifier potassium channel; P35561; HEK293-Kir2.1, FluxOR thallium flux fluorescence; hits give low values; B-score at 10 µM; 310,000 tested, 0.85% active; AID 1672;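 active = fluorescence ratio B-score at or below minus 3 SD of library scores, with starting-brightness B-score within 2 SD, cut at about -4.2 in these data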;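 also: channel flux triggered by added potassium and thallium sulfate stimulus; B-score of peak minus minimum fluorescence over baseline after thallium stimulus; more negative B-score means stronger Kir2.1 block with less thallium influx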
# Target sequence (P35561 whole entry, looked up): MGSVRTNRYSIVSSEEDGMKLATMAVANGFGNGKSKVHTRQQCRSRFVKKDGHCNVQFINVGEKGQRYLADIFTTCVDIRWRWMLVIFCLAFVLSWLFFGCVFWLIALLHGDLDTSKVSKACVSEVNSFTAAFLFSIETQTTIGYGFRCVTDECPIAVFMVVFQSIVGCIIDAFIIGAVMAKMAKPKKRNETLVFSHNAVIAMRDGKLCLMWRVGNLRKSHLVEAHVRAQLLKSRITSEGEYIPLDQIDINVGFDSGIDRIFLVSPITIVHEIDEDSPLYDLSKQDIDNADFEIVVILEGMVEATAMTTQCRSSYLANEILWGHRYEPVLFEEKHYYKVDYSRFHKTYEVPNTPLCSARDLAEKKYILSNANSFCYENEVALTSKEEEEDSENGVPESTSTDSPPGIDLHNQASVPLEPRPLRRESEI
# KCNQ1 block = blocks the human KCNQ1 potassium channel; P51787; CHO-K1 KCNQ1, FluxOR thallium flux fluorescence; hits give high values; B-score at 10 µM; 310,000 tested, 1.3% active; AID 2642;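 active = compounds whose thallium flux B-score, printed positive for inhibition, exceeds three library SD while starting fluorescence stays within three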;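 also: channel opened by potassium depolarization with thallium stimulus after 20 min compound exposure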
# KCNQ1 pot = human KCNQ1 channel potentiation or activation | P51787 | B-score at 10 µM | 310,000 tested, 0.35% active | AID 2648 | CHO-K1 KCNQ1, thallium flux FluxOR fluorescence; hits give high values;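 active = fluorescence ratio B-score, a plate-corrected score, at least three library SD, with initial intensity B-score within 5 SD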
#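 assay system = CHO-K1 cells stably expressing KCNQ1 | medium = assay buffer, equal DMSO in all wells | timing = 37 °C overnight plating, 90-min dark dye load, 20-min compound pretreatment | measured by = kinetic FluxOR thallium fluorescence, 10-s 1-Hz baseline, 110-s post-stimulus read | measure = fluorescence change relative to baseline, converted to B score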
# hERG rescue = shields human hERG channel from block by proarrhythmic agents | CHO-hERG, FluxOR thallium flux, dofetilide IC70 present | 310,000 tested, 0.51% active | AID 1511 | Q12809 | activation (rescue from dofetilide block), less the hit threshold, % at 10 µM;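 active = activation above the mean of controls blocked by dofetilide plus 5 SD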;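 also: thallium influx through hERG after potassium depolarization seen as dye fluorescence rise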
# KCNK9 block = inhibitors of human KCNK9 two-pore domain potassium channel; B-score at 10 µM; AID 488922; 310,000 tested, 1.2% active; Q9NPC2; HEK293 KCNK9, FluxOR thallium flux fluorescence; hits give low values;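 active = ratio B-score over 3 SD below the library mean, with starting fluorescence within 5 SD of its mean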;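 also: negative B-score means less thallium flux so channel inhibition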
# KCNK3 inh = human KCNK3 channel inhibition, primary screen; CHO-KCNK3 thallium flux, FluxOR fluorescence; hits give low values; O14649; B-score at 10 µM; 340,000 tested, 0.84% active;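 active = B-score under library mean minus 4 SD, starting fluorescence ratio at most library mean plus 5 SD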;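 also: more negative B-score means stronger inhibition of thallium flux through KCNK3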
# Starred values were filed as active, the others as inactive; i = inactive; . = no result given.
SMILES,Kir21 block,KCNQ1 block,KCNQ1 pot,hERG rescue,KCNK9 block,KCNK3 inh
O=C(NCCc1ccccc1)C(=O)NCC1CCNCC1,0.27,i,i,4.6*,i,.
Cc1ccc(C(OCC(O)CNC(CO)C(O)c2ccc([N+](=O)[O-])cc2)c2ccccc2)cc1 (configuration not stated),-5.2*,i,i,-17,i,i
CCCc1nnc(NC(=O)CCC(=O)N2CCC(C)CC2)s1,0.75,i,i,-4,i,i
CCCc1cc(-c2nc(-c3ccc(Cl)cc3)cs2)ccn1,-3.3,i,i,-11,-6.6*,i
Cc1[nH]nc(SCC(=O)N2CCCCC2)c1[N+](=O)[O-],-0.91,i,10*,-5,i,i
CCC(C)(C)C1CCC2(CC1)NC(=O)N(CC(=O)NCCc1ccc(OC)c(OC)c1)C2=O (configuration not stated),.,.,.,.,.,i
O=c1c2cc(Br)ccc2nc(-c2cccc(C(F)(F)F)c2)n1O,0.13,i,99*,73*,i,i
CCOC(=O)c1c(C)[nH]c(C(C)=O)c1C,0.81,i,i,-17,i,i
CCCCOc1ccc(C(=O)Nc2ccc(S(=O)(=O)Nc3cc(C)on3)cc2)cc1OC,0.65,i,i,4.9*,i,i
CN(Cc1ccccc1)C(=S)Nc1cccnc1,0.02,i,i,-14,i,i
CCc1ccc(C(C)NC(=O)C2(C)CC2(Br)Br)cc1 (configuration not stated),0.02,i,i,4.9*,i,i
CCN(CC)C(=O)COc1ccc2oc(C)c(C(=O)OC(C)C)c2c1,-4.2*,i,i,-19,i,i
COc1ccc(C2/C=C\CN(Cc3ccco3)CC(=O)N2Cc2ccc(F)cc2)cc1 (configuration not stated),-0.84,i,i,-7,-6.9*,i
COc1ccc(NC(=O)CC2CCCC2)cc1S(=O)(=O)N1CCCCC1,-0.59,i,i,-6,i,i
CC(/C=C1\SC(=S)N(NC(=O)c2ccc(C)cc2)C1=O)=C\c1ccccc1,-1.6,i,i,-12,i,i
COc1ccc(-c2sc(Nc3ccccc3)n[n+]2-c2ccc(F)cc2)cc1Br,-1,i,i,-30,i,i
Cc1ccc2c(COC(=O)CNC(=O)c3ccco3)cc(=O)oc2c1C,.,.,.,.,.,i
COc1ccc(OCCC(=O)OCC(=O)Nc2cccc(S(=O)(=O)N3CCCCC3)c2)cc1,.,.,.,.,.,i
CC(C)=CCc1c(O)c(CC=C(C)C)c2c(c1O)C(=O)CC(c1ccc(O)cc1)O2 (configuration not stated),-0.37,8*,i,-4,i,i
CCCN1CCC(=O)NC1=S,.,.,.,.,.,i
C=CCn1c(SCC)nc2sc3c(c2c1=O)CCc1ccccc1-3,0.33,i,i,-10,i,i
CCOc1ccc(C(=O)OCC(=O)N(Cc2ccccc2)Cc2ccccc2)cc1OC,.,.,.,.,.,i
CN1CCCN(C(=O)c2ccc(Br)cc2)CC1,-0.03,i,i,-4,i,i
COC(=O)CN(c1nc(C)cc(OC)n1)S(=O)(=O)c1ccccc1,-3.2,i,i,-3,i,i
CCCCCOC(=O)Cn1c(=O)oc2ccccc21,-0.89,i,i,-14,i,i
SMILES,Kir21 block,KCNQ1 block,KCNQ1 pot,hERG rescue,KCNK9 block,KCNK3 inh
Cc1sc(NC(=O)c2ccco2)c(C(c2cccnc2)N2CCN(c3ccc(F)cc3)CC2)c1C (configuration not stated),-0.43,8*,i,-12,-6.6*,-12*
CCCCn1c(NCc2ccccc2O)nc2ccccc21,1.7,i,i,-11,i,i
CC1(CCc2ccc3c(c2)OCO3)NCCc2c1[nH]c1ccccc21 (configuration not stated),-1.9,i,i,-14,i,i
CC(C)(C)N1C(=O)[C@H]2[C@@H](c3ccc(Br)cc3)N3C(=O)N(c4cccc(Br)c4)C(=O)[C@@]3(Cc3ccccc3)[C@H]2C1=O,-1,i,i,-4,-6.9*,i
CCOC(=O)CSc1nc2c(sc3ccccc32)c(=O)n1CCCN1CCOCC1,-0.87,i,i,4.9*,i,i
COc1ccc(C(=O)CSc2nnc(CNC(=O)c3ccccc3F)n2C)cc1OC,2,i,i,-3,i,i
CCOC(=O)c1ccc(-n2c(C)nc3c(cnn3-c3ccc(Cl)cc3)c2=O)cc1,-0.6,i,i,-7,i,i
CCN(C[C@H]1N[C@@](Cc2ccccc2)(C(=O)OC)[C@H]2C(=O)N(C)C(=O)[C@@H]12)C(C)=O,.,.,.,.,.,i
CCOc1ccc2c(c1)C(=NNC(=O)c1ccccn1)c1cc(OCC)ccc1-2,.,.,.,.,.,i
O=S(=O)(c1ccc(N2CCN(Cc3ccccc3)CC2)nc1)N1CCCC1,.,.,.,.,.,i
CC(C)COC(=O)/C(C#N)=C/c1c[nH]c2ccccc12,0.07,i,i,-3,-7.3*,i
Cc1ccsc1C(=O)OCC(=O)c1ccc(OC(F)F)cc1,.,.,.,.,.,i
CCCCOc1ccc(-c2c(C#N)c(N)[nH]c(=S)c2C#N)cc1,1.2,i,i,8.4*,i,i
O=C(NC1CCCc2ccccc21)C(Cc1ccccc1)NS(=O)(=O)c1cccs1 (configuration not stated),-0.27,i,i,-9,i,i
CCN1CC=C2C(C#N)=C(N)C(C#N)(C#N)C(c3cc(Cl)ccc3Cl)C2C1 (configuration not stated),-3.6,12*,i,-12,i,-10*
Cc1nc(C)c(-c2ccc(SCc3ccccc3C)nn2)s1,-1.4,i,i,-6,-7.9*,i
Cn1cccc1/C=C1/SC(=S)N(CC(=O)O)C1=O,-0.67,i,i,-11,i,i
Cc1nn(-c2cccc(Cl)c2)c(Cl)c1/C=N/NC(=O)c1cccnc1,1.3,i,i,-9,-7.4*,i
COc1ccc(C2CC3(CC(C)(C)NC(SC)=N3)Oc3cc(O)cc(C)c32)cc1 (configuration not stated),-5.3*,i,i,-12,i,i
C[C@H](CO)N1C[C@H](C)[C@@H](CN(C)Cc2ccc(Cl)c(Cl)c2)Oc2ccc(NC(=O)Cn3cnnn3)cc2C1=O,.,.,.,.,.,i
COc1ccc(S(=O)(=O)N2CCOCC2)cc1NC(=O)CNC(=O)c1cccs1,.,.,.,.,.,i
COc1cc(/C=C2/CC/C(=C/c3ccc(O)c(OC)c3)C2=O)ccc1O,-4,i,i,-18,-7.4*,-9.1*
